# Test system: HEK-293T
# Test: Multiplex assay against HEK293T;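 as to Population Tubulin-Different-Phenotype (%): share of the cells with healthy nuclei that show this phenotype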
# Assay type: toxicity, cell-based
# Conditions: human
# Procedure, shortened: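 On a CQ1 microscope at 37°C and 5% CO2, live cells were imaged after compound addition. They had been stained at seeding with Hoechst33342, BioTracker Green Microtubule Cytoskeleton Dye, MitoTracker Red and Annexin V Alexa Fluor 680. CellPathfinder machine-learning gating assigned cells to Hoechst high-intensity objects or normal cells, normal cells to healthy, pyknosed or fragmented nuclei, and pyknosed cells to mitotic or apoptotic. Tubulin, mitochondrial-mass and membrane-permeability phenotypes are per cents of healthy-nucleus cells.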
# [1] = 12 h, 1 µM, compound concentration 1 uM, replicate 1
# [2] = 12 h, 1 µM, compound concentration 1 uM, replicate 2
# [3] = 12 h, 10 µM, compound concentration 10 uM, replicate 1
# [4] = 12 h, 10 µM, compound concentration 10 uM, replicate 2
# [5] = 24 h, 1 µM, compound concentration 1 uM, replicate 1
# [6] = 24 h, 1 µM, compound concentration 1 uM, replicate 2
# [7] = 24 h, 10 µM, compound concentration 10 uM, replicate 1
# [8] = 24 h, 10 µM, compound concentration 10 uM, replicate 2
# [9] = 48 h, 1 µM, compound concentration 1 uM, replicate 1
# [10] = 48 h, 1 µM, compound concentration 1 uM, replicate 2
# [11] = 48 h, 10 µM, compound concentration 10 uM, replicate 1
# [12] = 48 h, 10 µM, compound concentration 10 uM, replicate 2
smiles,measurement,setting,value
Cl.NC[C@@H]1O[C@H](C23CC4CC(CC(C4)C2)C3)Cc2c1ccc(O)c2O,Population Apoptotic (%),[1],34%
same,Population Fragmented Nuclei (%),[1],10%
same,Population Healthy Nuclei (%),[1],49%
same,Population Hoechst High Intensity Objects (%),[1],11%
same,Population Membrane Permeable-Phenotype (%),[1],2%
same,Population Mitochondria Different-Phenotype (%),[1],80%
same,Population Mitotic Cells (%),[1],65%
same,Population Normal (%),[1],88%
same,Population Pyknosed Nuclei (%),[1],40%
same,Population Tubulin-Different-Phenotype (%),[1],55%
same,Total Cell Count,[1],321
same,Population Apoptotic (%),[2],7%
same,Population Fragmented Nuclei (%),[2],3%
same,Population Healthy Nuclei (%),[2],47%
same,Population Hoechst High Intensity Objects (%),[2],2%
same,Population Membrane Permeable-Phenotype (%),[2],8%
same,Population Mitochondria Different-Phenotype (%),[2],38%
same,Population Mitotic Cells (%),[2],92%
same,Population Normal (%),[2],97%
same,Population Pyknosed Nuclei (%),[2],48%
same,Population Tubulin-Different-Phenotype (%),[2],47%
same,Total Cell Count,[2],267
same,Population Apoptotic (%),[3],60%
same,Population Fragmented Nuclei (%),[3],10%
same,Population Healthy Nuclei (%),[3],8%
same,Population Hoechst High Intensity Objects (%),[3],16%
same,Population Membrane Permeable-Phenotype (%),[3],0%
same,Population Mitochondria Different-Phenotype (%),[3],94%
same,Population Mitotic Cells (%),[3],39%
same,Population Normal (%),[3],83%
same,Population Pyknosed Nuclei (%),[3],80%
same,Population Tubulin-Different-Phenotype (%),[3],58%
same,Total Cell Count,[3],245
same,Population Apoptotic (%),[4],37%
same,Population Fragmented Nuclei (%),[4],7%
same,Population Healthy Nuclei (%),[4],6%
same,Population Hoechst High Intensity Objects (%),[4],11%
same,Population Membrane Permeable-Phenotype (%),[4],9%
same,Population Mitochondria Different-Phenotype (%),[4],54%
same,Population Mitotic Cells (%),[4],62%
same,Population Normal (%),[4],88%
same,Population Pyknosed Nuclei (%),[4],86%
same,Population Tubulin-Different-Phenotype (%),[4],27%
same,Total Cell Count,[4],204
same,Population Apoptotic (%),[5],34%
same,Population Fragmented Nuclei (%),[5],10%
same,Population Healthy Nuclei (%),[5],65%
same,Population Hoechst High Intensity Objects (%),[5],13%
same,Population Membrane Permeable-Phenotype (%),[5],0%
same,Population Mitochondria Different-Phenotype (%),[5],46%
same,Population Mitotic Cells (%),[5],65%
same,Population Normal (%),[5],86%
same,Population Pyknosed Nuclei (%),[5],24%
same,Population Tubulin-Different-Phenotype (%),[5],43%
same,Total Cell Count,[5],389
same,Population Apoptotic (%),[6],12%
same,Population Fragmented Nuclei (%),[6],4%
same,Population Healthy Nuclei (%),[6],67%
same,Population Hoechst High Intensity Objects (%),[6],1%
same,Population Membrane Permeable-Phenotype (%),[6],11%
same,Population Mitochondria Different-Phenotype (%),[6],20%
same,Population Mitotic Cells (%),[6],87%
same,Population Normal (%),[6],98%
same,Population Pyknosed Nuclei (%),[6],28%
same,Population Tubulin-Different-Phenotype (%),[6],52%
same,Total Cell Count,[6],310
same,Population Apoptotic (%),[7],36%
same,Population Fragmented Nuclei (%),[7],15%
same,Population Healthy Nuclei (%),[7],10%
same,Population Hoechst High Intensity Objects (%),[7],13%
same,Population Membrane Permeable-Phenotype (%),[7],4%
same,Population Mitochondria Different-Phenotype (%),[7],78%
same,Population Mitotic Cells (%),[7],63%
same,Population Normal (%),[7],86%
same,Population Pyknosed Nuclei (%),[7],73%
same,Population Tubulin-Different-Phenotype (%),[7],73%
same,Total Cell Count,[7],258
same,Population Apoptotic (%),[8],39%
same,Population Fragmented Nuclei (%),[8],9%
same,Population Healthy Nuclei (%),[8],14%
same,Population Hoechst High Intensity Objects (%),[8],15%
same,Population Membrane Permeable-Phenotype (%),[8],32%
same,Population Mitochondria Different-Phenotype (%),[8],12%
same,Population Mitotic Cells (%),[8],60%
same,Population Normal (%),[8],84%
same,Population Pyknosed Nuclei (%),[8],76%
same,Population Tubulin-Different-Phenotype (%),[8],76%
same,Total Cell Count,[8],205
same,Population Apoptotic (%),[9],14%
same,Population Fragmented Nuclei (%),[9],11%
same,Population Healthy Nuclei (%),[9],80%
same,Population Hoechst High Intensity Objects (%),[9],6%
same,Population Membrane Permeable-Phenotype (%),[9],6%
same,Population Mitochondria Different-Phenotype (%),[9],5%
same,Population Mitotic Cells (%),[9],85%
same,Population Normal (%),[9],93%
same,Population Pyknosed Nuclei (%),[9],7%
same,Population Tubulin-Different-Phenotype (%),[9],17%
same,Total Cell Count,[9],773
same,Population Apoptotic (%),[10],8%
same,Population Fragmented Nuclei (%),[10],5%
same,Population Healthy Nuclei (%),[10],83%
same,Population Hoechst High Intensity Objects (%),[10],1%
same,Population Membrane Permeable-Phenotype (%),[10],23%
same,Population Mitochondria Different-Phenotype (%),[10],3%
same,Population Mitotic Cells (%),[10],92%
same,Population Normal (%),[10],98%
same,Population Pyknosed Nuclei (%),[10],11%
same,Population Tubulin-Different-Phenotype (%),[10],42%
same,Total Cell Count,[10],440
same,Population Apoptotic (%),[11],23%
same,Population Fragmented Nuclei (%),[11],21%
same,Population Healthy Nuclei (%),[11],10%
same,Population Hoechst High Intensity Objects (%),[11],15%
same,Population Membrane Permeable-Phenotype (%),[11],38%
same,Population Mitochondria Different-Phenotype (%),[11],0%
same,Population Mitotic Cells (%),[11],76%
same,Population Normal (%),[11],84%
same,Population Pyknosed Nuclei (%),[11],67%
same,Population Tubulin-Different-Phenotype (%),[11],46%
same,Total Cell Count,[11],286
same,Population Apoptotic (%),[12],55%
same,Population Fragmented Nuclei (%),[12],11%
same,Population Healthy Nuclei (%),[12],24%
same,Population Hoechst High Intensity Objects (%),[12],16%
same,Population Membrane Permeable-Phenotype (%),[12],56%
same,Population Mitotic Cells (%),[12],44%
same,Population Normal (%),[12],83%
same,Population Pyknosed Nuclei (%),[12],63%
same,Population Tubulin-Different-Phenotype (%),[12],66%
same,Total Cell Count,[12],190
